The sample as a whole holds a higher share of hits than the screen did.
A1 apoptosis 2 = A1 inhibitors via caspase activation, primary screen, cell-based, luminescence, HTS, two replicates | MEF A1-2A-BIM cells, caspase-Glo luminescence, 3 h; percent of clofoctol response, DMSO zero | caspase activation, % (test concentration not listed) | 24,000 tested, under 10 active | AID 2465, 2010; in the data active means caspase activation above about 5.9%
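Material: mouse embryonic fibroblasts co-expressing A1 and BIM (A1-2A-BIM), primed for A1 dependence / Quantity: 2500 cells/well / Buffer or medium: RPMI-1640 growth medium with 10% FBS / Doses: 50 nL compound per well, pinned / Schedule: 3 h compound exposure at 37 °C / Signal: Caspase-Glo luminescence (DEVD substrate) / Measure: Caspase-3/7 activation, seen as rise in luminescence signal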
T cruzi intra = inhibitors of intracellular Trypanosoma cruzi, primary screen, cell-based, plate reader, single point, set 2; intracellular Trypanosoma cruzi in host cells; activity score (inhibition), % at 5.01 µM; actives 4.9% (n = 22,000); in the data active means activity score above about 55%;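 further: parasites and compound incubated about four days before reading; 0% = median of neutral control wells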
INS-1E ATP HTS = protection of INS-1E cells from cytokine death, primary screen, ATP luminescence, single point | protection from cytokine-induced ATP loss, % at 10 µM | actives 0.1% (n = 20,000) | INS-1E cytokine-induced death, 48 h; normalised: neutral wells 0, positive control 100 | AID 488910, 2010;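 active means mean replicate protection from cytokine-induced ATP loss at least 50% and at least 75% of replicates each reaching 50%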
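assay system = INS-1E rat insulinoma cells | amount = 8000 cells per well | medium = phenol-red-free RPMI with 5% fetal bovine serum | doses = one compound concentration, pin transfer | timing = 48 h cytokine plus compound treatment, 10 min reagent incubation | also added = IL-1β, TNF-α and IFN-γ cytokine mix | signal = CellTiter-Glo luminescence measuring cellular ATP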
Starred values were filed as active, the others as inactive; . = not tested or not shown.

SMILES	A1 apoptosis 2	T cruzi intra	INS-1E ATP HTS
O=C(CCCCC(=O)NN=C1CCCCCCC1)NO	0.4	12.6	5.3
C[C@@H]1CN([C@H](C)CO)C(=O)Cc2cc(NC(=O)Nc3ccc4c(c3)OCO4)ccc2O[C@@H]1CN(C)Cc1ccc2c(c1)OCO2	-0.4	21.9	-13.8
C[C@@H]1CN([C@H](C)CO)C(=O)Cc2cc(NS(=O)(=O)c3ccc(F)cc3)ccc2O[C@@H]1CN(C)Cc1ccc(-c2ccccc2)cc1	.	68.0*	-25.5
COc1ccc(/C=N/NC(=O)CCCCC(=O)NO)cc1OC	.	-21.8	7.0
C[C@@H]1CCCCO[C@@H](CN(C)Cc2ccc(C(F)(F)F)cc2)[C@@H](C)CN([C@H](C)CO)C(=O)c2cc(NC(=O)NC3CCCCC3)ccc2O1	-0.1	64.7*	-22.0
C[C@@H]1CN([C@H](C)CO)C(=O)c2cc(NC(=O)Nc3cccc4ccccc34)ccc2O[C@@H]1CN(C)Cc1ccc(Cl)c(Cl)c1	.	54.0	-11.8
O=S(=O)(NCCCO)c1ccc(Br)cc1	-0.2	.	.
C[C@H](CO)N1C[C@H](C)[C@@H](CN(C)CC2CC2)Oc2c(NC(=O)c3nc4ccccc4s3)cccc2C1=O	-0.1	27.1	-17.7
COC(=O)CCCCCCC(=O)N/N=C/[C@H](O)[C@@H](O)[C@@H](O)[C@H](O)CO	0.4	-13.1	8.6
C[C@H](CO)N1C[C@H](C)[C@@H](CN(C)S(=O)(=O)c2ccccc2)Oc2c(NC(=O)c3nc4ccccc4s3)cccc2C1=O	.	41.9	0.8
COc1ccc(/C=N/NC(=O)c2ccccn2)cc1OC	-2.2	-9.1	-8.7
O=C(N/N=C/c1ccccc1OCCO)c1ccccn1	0.3	-20.9	-2.3
O=C(CCCCC(=O)N/N=C/c1ccco1)NO	-0.4	-2.0	13.8
C[C@H](CO)N1C[C@H](C)[C@H](CN(C)Cc2ccc3c(c2)OCO3)Oc2ccc(NC(=O)Nc3cccc4ccccc34)cc2C1=O	-0.6	61.5*	-18.7
O=C(N/N=C/c1c(O)cc(O)cc1O)c1ccccn1	-8.0	6.5	-7.8
C[C@@H]1CCCCO[C@H](CN(C)Cc2ccc(C(F)(F)F)cc2)[C@@H](C)CN([C@H](C)CO)C(=O)c2cc(NC(=O)Nc3ccc(F)cc3)ccc2O1	.	71.1*	7.0
C[C@H]1CN([C@@H](C)CO)C(=O)c2cccc(NS(=O)(=O)c3ccc(Cl)cc3)c2O[C@H]1CN(C)Cc1ccc(Oc2ccccc2)cc1	.	43.5	-20.3
COc1ccc(S(=O)(=O)N(C)C[C@@H]2Oc3c(NC(=O)Nc4cccc5ccccc45)cccc3C(=O)N([C@@H](C)CO)C[C@H]2C)cc1	0.5	8.7	81.2*
C[C@@H]1CN([C@H](C)CO)C(=O)Cc2cc(NC(=O)Nc3ccc(C(F)(F)F)cc3)ccc2O[C@@H]1CN(C)Cc1ccc(-c2ccccc2)cc1	.	75.6*	-14.6
CC(C)(C)OC(=O)Nc1ccc(/C=N/NC(=O)c2ccc(C(=O)NO)cc2)cc1	.	-17.3	17.1
C[C@H](CO)N1C[C@H](C)[C@@H](CN(C)Cc2ccc(C(F)(F)F)cc2)OCc2cnnn2CCCC1=O	-0.4	60.6*	.
C[C@@H]1CN([C@H](C)CO)C(=O)Cc2cc(NC(=O)Nc3ccc4c(c3)OCO4)ccc2O[C@@H]1CN(C)Cc1ccc(Cl)c(Cl)c1	0.5	74.4*	-32.4
C[C@@H]1CN([C@H](C)CO)C(=O)c2cccc(NC(=O)c3cnccn3)c2O[C@@H]1CN(C)S(=O)(=O)c1cccs1	.	5.7	-3.8
COc1ccc(S(=O)(=O)N(C)C[C@@H]2Oc3c(NC(=O)c4nc5ccccc5s4)cccc3C(=O)N([C@H](C)CO)C[C@H]2C)cc1	-0.3	44.3	-36.5
C[C@@H]1CN([C@@H](C)CO)C(=O)c2cccc(NC(=O)CCCCCC(=O)Nc3ccccc3N)c2O[C@H]1CN(C)CC1CCCCC1	.	73.7*	15.9
O=C(NCCO)C1=C[C@H](Oc2ccccc2I)[C@@H](O)[C@H](N(Cc2ccco2)C(=O)Cc2ccccc2)C1	-0.3	.	.
Cc1ccc(S(=O)(=O)N(C)C[C@H]2Oc3ccc(NS(=O)(=O)c4ccc(F)cc4)cc3CC(=O)N([C@H](C)CO)C[C@H]2C)cc1	0.7	62.6*	-3.8
COCCOC(=O)N1C(=O)[C@@]2(c3cc(C#CC4=CCCCC4)ccc31)[C@H](C(N)=O)[C@H]1C(=O)O[C@H](c3ccccc3)[C@H](c3ccccc3)N1[C@@H]2c1ccccc1OCCO	0.5	.	.
C[C@H]1CN([C@@H](C)CO)C(=O)c2cccc(NC(=O)c3nc4ccccc4s3)c2O[C@@H]1CN(C)S(=O)(=O)c1ccccc1	.	72.9*	-12.8

High-throughput results (PubChem BioAssay)
